Compound activity: PubChem, several laboratories
NR2E3 ag-1 = human photoreceptor-specific nuclear receptor agonism. Q9Y5X4. CHO-S Gal4-NCOR/VP16-NR2E3 two-hybrid, luciferase. inhibition of corepressor binding, % at 3.98 µM. 360,000 compounds, 0.35% hits. AID 602229;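 active = inhibition above the mean of all tested compounds plus 3 SD, cut at about 70% in these data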;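 note: 0% = DMSO with NR2E3 transfected cells and 100% = cells lacking NR2E3 construct; higher means lower luciferase signal from less NR2E3 corepressor binding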
Target sequence (Q9Y5X4 whole entry, looked up, the tested form may be a part): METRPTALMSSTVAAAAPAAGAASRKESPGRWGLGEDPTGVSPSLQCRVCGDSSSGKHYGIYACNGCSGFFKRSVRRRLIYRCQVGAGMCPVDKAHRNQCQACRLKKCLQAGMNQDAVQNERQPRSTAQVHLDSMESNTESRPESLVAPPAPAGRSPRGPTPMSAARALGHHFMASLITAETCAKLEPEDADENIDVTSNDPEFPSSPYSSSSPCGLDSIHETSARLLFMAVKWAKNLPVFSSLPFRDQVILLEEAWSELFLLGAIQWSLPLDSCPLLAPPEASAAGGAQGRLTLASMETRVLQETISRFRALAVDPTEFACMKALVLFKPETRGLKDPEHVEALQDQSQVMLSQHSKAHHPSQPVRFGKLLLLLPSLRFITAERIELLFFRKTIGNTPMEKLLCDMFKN
NR2E3 ag-2 = activates human photoreceptor nuclear receptor NR2E3. inhibition of corepressor binding, % at 4.78 µM. GST-NR2E3/biotin-RetCOR TR-FRET, 1536-well. 320,000 compounds, 0.12% hits;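 active = percent inhibition above the cutoff of mean plus 3 SD of all tested compounds, set per screening campaign, cut at about 20% in these data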;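 note: 0% = DMSO wells and 100% = biotin wells as full block of FRET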
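Material: NR2E3–RetCOR corepressor complex / Incubation: Compound–protein incubation for 5 h at 4 °C / Dosing: compound at 4.8 µM, single dose / Detection: time-resolved FRET / Benchmarks: high control biotin, low control 0.6% DMSO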
PG9 binder = PG9 antibody binding by small molecule. TR-FRET gp120-PG9 antibody binding. inhibition, % at 6.7 µM. 360,000 compounds, 0.43% hits. AID 624416; in the data active = inhibition above about 8.5%
VLA-4 inh = inhibition in a human VLA-4 binding assay | P13612 | VLA-4 expressing cells, ligand binding flow cytometry | inhibition, % (about 7 µM as worked out from the volumes in the protocol) | 330,000 compounds, 0.2% hits; in the data active = inhibition above about 50%
NR1D1 modulator = modulates human Rev-erb alpha binding to DNA. 370,000 compounds, 0.79% hits. Rev-erbα–FITC-DNA binding, fluorescence polarization, 90 min. activity, % at 10 µM;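 active = activity above about 14%, limit read from the data; passing the limit was not always enough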;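 note: 0% = DMSO wells with 35 nM protein and 100% = DMSO wells with 750 nM protein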
Active calls of the source: *; nt = no result given. Hits are enriched below; roughly 1.6% of the tested compounds scored in any of these assays.

SMILES	NR2E3 ag-1	NR2E3 ag-2	PG9 binder	VLA-4 inh	NR1D1 modulator
C/C(=N\Nc1nc2ccccc2[nH]1)c1ccc(N2CCOCC2)cc1	-32	-2	-9	2	-2
COc1ccc(C(=O)NCC(=O)c2ccccc2)cc1	-108	-3	-1	15	8
Cc1cc(C)n(-c2nc(NC(C)(C)C)nc(NC(C)(C)C)n2)n1	105*	-1	0	4	0
O=c1c2[nH]c3ccc(Cl)cc3c2ncn1CCN1CCCCC1	-36	2	-2	4	1
CCCn1c(SCC(=O)NC(C)C)nc2sc3c(c2c1=O)CCC3	-3	1	-3	1	-2
Cc1sccc1C1C(C#N)=C(N)SC(N)=C1C#N	nt	36*	nt	-6	nt
Cn1c2ccccc2c(=O)c2c(=O)n(CCCc3ccccc3)cnc21	nt	nt	nt	nt	-3
Cc1ccc(NC(=O)C2CCCN(c3nnc(-n4cccc4)s3)C2)c(C)c1 (centres undefined)	nt	nt	nt	nt	3
Cc1ccccc1Cn1ccc2ccc(-c3ccc4ccn(Cc5ccccc5)c4c3)cc21	nt	nt	nt	nt	-2
O=C1COc2ccc(C(=O)COC(=O)Cc3c(F)cccc3Cl)cc2N1	-21	nt	0	nt	0
CC(C)(C)c1ccc(S(=O)(=O)NCC(=O)Nc2ccc(-c3nc4ccccc4s3)cc2)cc1	-103	1	8.9*	-15	12
CCOC(=O)c1c(N2C(=O)Nc3cc(Cl)c(Cl)cc3N2O)sc2c1CCCCC2	92*	0	nt	-1	nt
O=C1N=C(O)CN1/N=C/c1ccc(-c2ccc([N+](=O)[O-])cc2)o1	0	3	-3	-15	-1
COc1ccc(/C(O)=C2/C(=O)C(=O)N(CCN(C)C)C2c2ccccc2)cc1Cl (centres undefined)	-21	8	8.7*	2	-3
CC1Cc2cc(/C(O)=C3/C(=O)C(=O)N(CCN4CCOCC4)C3c3cccc(Cl)c3)ccc2O1 (centres undefined)	6	11	11*	6	-6
CCN(CC)CCCNC(=O)c1oc(=O)c2ccccc2c1-c1ccc(C)cc1	nt	nt	nt	nt	-1
CCOC(=O)[C@]12CCCCC/C=C\1N(Cc1ccc(OC)cc1)C(=O)[C@H]2CC(=O)NCCCOC	nt	nt	nt	nt	3
COC(=O)[C@]1(C#N)CC(=O)N(Cc2ccc(Cl)cc2)[C@@H]1c1ccccc1	nt	nt	nt	nt	2
C[C@H](O)[C@@H]1CN2CCc3c([nH]c4c(-c5ccccc5)cccc34)[C@@H]2C[C@@H]1N(C)C(=O)Nc1ccccc1	nt	nt	0	nt	3
CCCCCc1ccc(NC(=O)OCCCN2CCC3(CCC(c4ccccc4)CC3)C2=O)cc1 (centres undefined)	nt	nt	nt	nt	-1
C[C@H]1[C@H](c2ccccc2)OC(O)([C@H](Cc2ccccc2)NC(=O)OC(C)(C)C)CN1C (some centres undefined)	nt	nt	nt	nt	-1
CCCC[C@H]1C2CC(OC(=O)Nc3ccccc3)C(C2)[C@H]2CCCCN21 (some centres undefined)	nt	nt	nt	nt	-2
CC(=O)NC(Cc1cccc(F)c1)C(=O)NC1CCN(c2ncccc2[N+](=O)[O-])CC1 (centres undefined)	-6	4	-1	57*	2
O=C(O)CCC1c2cc3c4cc2OC2Oc5cc6c(cc51)C(CCC(=O)O)c1cc5c7cc1OC(O6)c1cc6cc(c1)Oc1cc(cc(C(=O)O)c1)Oc1cc8cc(c1)C(Oc1cc(c(cc1C5CCC(=O)O)C3CCC(=O)O)OC(O4)c1cc(cc(c1)Oc1cc(cc(C(=O)O)c1)O8)Oc1cc(cc(C(=O)O)c1)Oc1cc(cc2c1)Oc1cc(cc(C(=O)O)c1)O6)O7 (centres undefined)	nt	21*	nt	-4	nt
Cc1ccc(NC(=O)C2CCN(c3ncnc4sc(C)c(C)c34)CC2)cc1S(=O)(=O)N(C)C	-1	-3	0	-14	1
C=CCN1[C@@H](C)COc2cc(F)ccc2S1(=O)=O	nt	nt	nt	nt	2
O=C1C(Nc2ccccc2)=C/C(=N/S(=O)(=O)c2cccs2)c2ccccc21	102*	6	nt	-12	nt
